We go through 167 variants from the RNAGym collection of RNA variant scans (doi:10.1126/science.aae0568).

The labels stand for the following.
B1: tRNA (parent)
chain: GUUCCGUUGGCGUAAUGGUAACGCGUCUCCCUCCUAAGGAGAAGACUGCGGGUUCGAGUCCCGUACGGAACG

Variants at the floor of the assay were thinned out.

In the data set the parent is B1. In words: yeast fitness relative to wild type (ratio to wild type); higher = fitter; tRNA-Arg(CCU), competitive growth, 37 C, YPD. In outline: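 Gene amplicons from the start population and from each of six end populations were read by 100-nucleotide paired-end sequencing. Those end populations came from pooled Saccharomyces cerevisiae strains carrying tRNA-Arg(CCU) gene variants at the native locus, competed in YPD at 37°C for 24 hours. Fitness relative to wild type was worked out from changes in genotype frequencies. Genotypes needed ≥ 100 starting reads, and estimates < 0.5 were set to 0.5.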
Regarding U13A A20C C33A G39A, the yeast fitness was at most 0.5.

As to G12C U32C G41C A57G, the yeast fitness is at most 0.5. The result for G12C U35C A37G G38A A45U A70G reads at most 0.5; that for U13A A21C G52A, at most 0.5; that for G12C G51C U59G, at most 0.5. Regarding U13A A15U U16A A36U G44C G56A, the yeast fitness is at most 0.5. For U13A A20C C22G the value was at most 0.5.

As for U13A A15C C33G C49U U64A, the yeast fitness was at most 0.5. Turning to G12C U16A G23C C29A A45C G68A, the yeast fitness turned out to be 0.748. The result for G12C U13A G50A reads at most 0.5. As for U13A A14C G18A G44A C66G, the yeast fitness is at most 0.5. For G12U A36G A69U the value was 0.733. Take U13A A40G A42G: the yeast fitness was at most 0.5. With G12C U19G G25A C49U U59A U64A, the yeast fitness was at most 0.5.

Regarding G12C U35A, the yeast fitness stood at 0.774.

On to G12C U35G, for which the yeast fitness amounted to 0.677. For G12C U35C, the yeast fitness stood at 0.691. Turning to G12C U26C A43C, the yeast fitness amounted to 0.741. For G12C G63A the value was 0.81; for G12C U19A C27G G44C, at most 0.5. The result for G12C U28G A37G G41A G48A G67C reads at most 0.5. Regarding U13A A43C A57C, the yeast fitness is at most 0.5. The result for U13A A14U C22G A45U reads 0.507; that for G12C G41C, 0.748; that for U13A A37G G41C, at most 0.5. The result for U13A A20U C24U A37G U59G reads at most 0.5; that for G12C G48C G58A, 0.804; that for G12C U32G, 0.689. On to G12U A15G, for which the yeast fitness turned out to be 0.814. G12C G25A U54C: the yeast fitness is 0.635.

Take U13A A14C C22A G48C G67U: the yeast fitness is at most 0.5.

As to G12C U26A C33A C34G A69C, the yeast fitness was at most 0.5. The result for G12C U13C A20C C29G reads at most 0.5. Regarding G12U A37G C66U, the yeast fitness amounted to 0.614. For U13A A21C G38A A40U G50C C60G A70G, the yeast fitness is at most 0.5. As for U13A A20C C46U, the yeast fitness worked out at 0.844.

Regarding G12C G39C G50C C61G, the yeast fitness was at most 0.5. Take U13A A15C A45G C55U C61G: the yeast fitness is at most 0.5. The result for U13A A15C C33G C49U C61U reads 0.574. For the variant G12C U53C C60G G63U, the yeast fitness was determined as 0.691. For U13A A21C A37G A42G the value was at most 0.5; for G12C U16A G23C C29A C60A, at most 0.5. For G12C G44A the value was 0.879; for U13A A14U A20U, 0.835; for G12U C24A G44A A65U, at most 0.5. For U13A A21C C33U G52A A57G G67U the value was at most 0.5; for G12U A36G A65C, 0.561; for G12C G67U, 0.767. As for G12C U13G A15C A36U, the yeast fitness was at most 0.5. G12C U13C A20C C24G G39C U64A: the yeast fitness is at most 0.5. As to U13A A37C A43U G50C A57G, the yeast fitness was at most 0.5. The result for U13A A21C A42G C62A A69U reads at most 0.5; that for U13A A21C G44A, at most 0.5; that for G12C U16A C27G A36G C46U C61U G68A, at most 0.5. With G12C U28A A37G G38A A45U A70G, the yeast fitness was at most 0.5. For G12C U28G A37G G41A G48A A65U C66U the value was at most 0.5; for U13A A15G G48A A65G, 0.581; for G12C U54G, 0.657. As to U13A A20G C24U U35C G58C, the yeast fitness worked out at 0.632. The result for G12C U16A C49G reads 0.593; that for G12C U16A U26A G67U, at most 0.5; that for G12C G38C, 0.54.

Take U13A A20C C46U A70U: the yeast fitness came out at 0.589. The result for G12C G48A A69U reads 0.836; that for G12C U28C C49U U59A, at most 0.5; that for U13A A40U G52U C55G, at most 0.5.

Regarding G12U, the yeast fitness amounted to 1.04. With G12C U19A C27G C49G C61U, the yeast fitness was at most 0.5. As for G12C U28G A37G G41A G48A, the yeast fitness was found to be 0.549. The result for G12C U26A C33A C34G reads 0.55.

G12C G39A: the yeast fitness amounted to 0.75. In the case of U13A A37C G56A, the yeast fitness is at most 0.5. The result for G12C G58A A65U reads 0.72.

Take U13A A14U C22G A37G: the yeast fitness amounted to 0.631.

U13A A15G C27U: the yeast fitness was 0.601. Take U13A A15G C27G: the yeast fitness was at most 0.5. Consider G12C G51A U59A C62G, for which the yeast fitness was at most 0.5. On to U13A A21U C22G U32C A42C G48C C55G, for which the yeast fitness is at most 0.5. For U13A A15G C31G G58C the value was at most 0.5. For U13A A20U C27U A42G U54C the value was at most 0.5. The result for U13A A21G G63A reads 0.652; that for G12C U28G, 0.696. G12C G39A G68C: the yeast fitness was at most 0.5.

As to U13A A20U C27U A42G, the yeast fitness was at most 0.5.

Take G12C U16A C60G C61U G63A G68A: the yeast fitness was at most 0.5.

Regarding U13A A21G A57U, the yeast fitness worked out at 0.597.

As for U13A A15G C61U, the yeast fitness is 0.564.

Turning to G12C G41A A65C, the yeast fitness is at most 0.5. The result for U13A A14G A37C G50C G51C reads 0.566; that for G12C U35A G41C, at most 0.5. The result for G12C U28C U59A reads 0.586; that for G12C G25C, 0.762; that for G12C G39A A42C, at most 0.5. G12C U28A G56A A57C: the yeast fitness is at most 0.5. Turning to U13A A40G A43C G50A G67C, the yeast fitness was at most 0.5. In the case of U13A A42C A70U, the yeast fitness amounted to 0.671.

Consider U13A A14U A40C, for which the yeast fitness stood at 0.556. On to G12C G67A A69C, for which the yeast fitness is at most 0.5. For G12C G67A A69G the value was 0.534; for U13A A15C C33G G52A, at most 0.5. For U13A A43G U53G the value was at most 0.5.

Consider U13A A42C C62A, for which the yeast fitness was determined as 0.57. Take G12C U47A G68C: the yeast fitness was determined as 0.533.

For U13A A20U C31G C34U G67U, the yeast fitness was at most 0.5. U13A A21C U54G: the yeast fitness came to 0.557. Consider U13A A21G C60G C66G, for which the yeast fitness was found to be 0.756.

Regarding U13A A21C U54G C66U, the yeast fitness was at most 0.5. Take U13A A37U G68A: the yeast fitness turned out to be 0.637. For U13A A42U the value was 1.03; for U13A A42C G68C, 0.529.

As to G12C G68C, the yeast fitness worked out at 0.823. G12C U13C C27U C62G: the yeast fitness is at most 0.5. As for G12C U19A A42C G50C G56C, the yeast fitness was at most 0.5.

Take G12C U13G C33U C55U G56A: the yeast fitness is at most 0.5. For G12C G56C G58C the value was at most 0.5; for U13A A15G A21C C22G C30G A37U, 0.636. Consider G12C U16A C27G A36G C46U C61U C62A G68A, for which the yeast fitness was at most 0.5. The result for U13A A15G reads 0.932; that for G12C G48A, 1.01. Take G12C G48C: the yeast fitness was 0.787. Take G12C U35G A69C: the yeast fitness was determined as 0.571. Turning to G12C U47G, the yeast fitness was found to be 0.602. The result for G12C U47A reads 0.596. U13A A40C A70U: the yeast fitness is at most 0.5. For G12C G48C G52C the value was at most 0.5; for U13A A21U C22G C31A G50A, at most 0.5; for G12C G52C, 0.563. For G12C G52A, the yeast fitness stood at 0.745. Turning to U13A A14G C30G, the yeast fitness was at most 0.5.

In the case of G12C G39A A70G, the yeast fitness was found to be 0.537. Turning to G12C U13A G18C U32A G52A, the yeast fitness was at most 0.5. Consider U13A A21C C29U C66A, for which the yeast fitness is at most 0.5. U13A A21U G58C G68C: the yeast fitness came out at 0.857.

As for G12C G25C G39C, the yeast fitness is at most 0.5. As to U13A A40G A57U G68A, the yeast fitness stood at 0.524. For U13A A15U G17C C61A the value was at most 0.5. Consider U13A A20G A21G A65C, for which the yeast fitness was at most 0.5.

In the case of G12C G39C A43G, the yeast fitness is at most 0.5. For U13A A21U C22G C31A the value was 0.701; for U13A A20G A36C G41C C61U, 0.62.

In the case of G12U A36G G63A A69U, the yeast fitness worked out at 0.604. With G12C U26C A43C U54C, the yeast fitness was at most 0.5. The result for U13A A14G reads 0.843; that for G12C G50A U54A, at most 0.5; that for G12U G44C, 0.766. Turning to G12C U19G G25A U59A U64A, the yeast fitness turned out to be 0.623. Turning to G12C U53A C61U C62A, the yeast fitness was at most 0.5.

As to U13A A21C C24A G25C C49U, the yeast fitness was at most 0.5.

On to U13A A36U A45U G52C A57U, for which the yeast fitness is at most 0.5. The result for U13A A15G C29A C61G reads at most 0.5; that for G12C U13A A36U, 0.626; that for U13A A37U G67C, 0.645.

In the case of U13A A42G U47A, the yeast fitness stood at 0.542. The result for G12C G41C A57G reads 0.562; that for U13A A37U G41C U59C, at most 0.5. The result for G12C G52C C66U reads at most 0.5; that for G12C U16A C24G G48C, at most 0.5; that for G12C U26C, 0.859. In the case of U13A A37C G41A U47A U59C, the yeast fitness is at most 0.5. With G12C U28A G51A A57U C62U, the yeast fitness was 0.594. As to G12C U64C, the yeast fitness is 0.916. With G12C U16A C24G G58C, the yeast fitness stood at 0.567. The result for G12C U16C reads 0.771; that for U13A A14C C22A G48C, 0.546. Turning to U13A A40U, the yeast fitness is 0.99. The result for G12C U35G G58A G67A reads 0.706; that for U13A A20G G41A G51C, 0.532.
